The record followed here is article PMC4081462 (Molecular diversity, 2014).

Series [1] deals with HeLa. Nature of the series: Antiproliferative assay. In kind it is cell-based. Particulars: Homo sapiens, 72 h, read-out: In vitro cytotoxic activity IC50, HeLa.
The subject of series [2] is tubulin. Nature of the series: Inhibition of [3H]vinblastine binding to tubulin. The arrangement: species or system bovine. The settings on record: for Inhibition of binding of [3H]vinblastine, % inhibition ± SD: 10 µM tubulin, 10 µM radiolabeled ligand. In a few lines: (§1)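 Radioligand binding in 0.1 M MES (pH 6.9) with 0.5 mM MgCl2, 10 µM tubulin (1.0 mg/mL), 10 µM radiolabeled ligand and inhibitors at different concentrations. Ligands were mixed before tubulin was added, then incubated 15 min at around 20 °C. Duplicate aliquots were run through Sephadex G-50 superfine syringe columns equilibrated in 0.1 M MES-0.5 mM MgCl2 (pH 6.9). At least two experiments per condition.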

For series [3], the system named is tubulin. Nature of the series: Inhibition of [3H]halichondrin B binding to tubulin. The arrangement: species or system bovine. Particulars: for Inhibition of binding of [3H]halichondrin B, % inhibition ± SD: 10 µM tubulin, 10 µM radiolabeled ligand. In a few lines: as §1
Series [4] relates to SEM cells. Description: Antiproliferative assay. In kind it is cell-based. The settings on record: Homo sapiens, B-cell, 72 h, read-out: In vitro cytotoxic activity IC50, SEM. An outline of the steps: (§2)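 Cells from ATCC. Jurkat and SEM were grown in RPMI-1640, and HeLa and HT-29 in DMEM, each with 115 units/mL penicillin G, 115 µg/mL streptomycin and 10% FBS. 8 × 10³ cells/well were seeded 18 h ahead (37 °C, 5% CO2). The medium was then replaced with test compound at several concentrations (10 mM DMSO stock) for 72 h at 37 °C. MTT read-out was at 560 nm; IC50 is 50% proliferation inhibition.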

For series [5], the system named is HeLa, HT29, SEM, and Jurkat tumor cells. Description: Cytotoxicity on tumor cell panel. The series is classed as cell-based, human. An outline of the steps: as §2
In series [6] the test system is bovine brain tubulin. Nature of the series: Inhibition of tubulin assembly. In kind it is biochemical. The settings on record: for IC50: read-out: Inhibition of tubulin assembly IC50 ± SD, 10 µM bovine brain tubulin, 0.4 mM GTP, 30 °C, 20 min. An outline of the steps: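 10 µM bovine brain tubulin in glutamate buffer was preincubated with varying test compound concentrations at 30 °C, then chilled to 0 °C. 0.4 mM GTP was added and the mixture rewarmed to 30 °C in a recording spectrophotometer. Assembly was followed as turbidity at 350 nm. IC50 is the concentration cutting assembly extent by 50% after 20 min.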

Series [7] deals with tubulin. Description: Inhibition of [3H]dolastatin 10 binding to tubulin. The arrangement: species or system bovine. The settings on record: for Inhibition of binding of [3H]dolastatin 10, % inhibition ± SD: 10 µM tubulin, 10 µM radiolabeled ligand. An outline of the steps:
as §1

Series [8] concerns HT29. Description: Antiproliferative assay. In kind it is cell-based. Particulars: Homo sapiens, HT-29, 72 h, read-out: In vitro cytotoxic activity IC50, HT29.
Series [9] has as its system Jurkat. Description: Antiproliferative assay. The series is classed as cell-based. The settings on record: Homo sapiens, 72 h, read-out: In vitro cytotoxic activity IC50, Jurkat. An outline of the steps:
as §2

Where a name gives a salt, the structure may show the parent alone.

A word on the IC50: it is the concentration at which inhibition is half-maximal. As to `CN[C@H](C(=O)N[C@H](C(=O)N(C)[C@H](/C=C(\C)C(=O)O)C(C)C)C(C)(C)C)C(C)(C)c1ccccc1` [Compound 2, taltobulin], the IC50 in series [1] amounted to 0.2 ± 0.1 nM; in series [4] it was 0.1 ± 0.05 nM; in series [6] it was 1200 ± 10 nM; in [8], 0.3 ± 0.1 nM; in series [9], 0.2 ± 0.5 nM. In addition, the “Inhibition of the binding of [3H]vinblastine (in words)” value in series [2] was “active”. Besides, the “Inhibition of binding of [3H]vinblastine, % inhibition ± SD” value in [2] (inhibitor 5 µM) amounted to 29 ± 9%; in series [2] (inhibitor 20 µM), 60 ± 2%. Further, the “Inhibition of the binding of [3H]halichondrin B (in words)” value in series [3] is reported as “active”. Also, the “Inhibition of binding of [3H]halichondrin B, % inhibition ± SD” value in series [3] (inhibitor 5 µM) stood at 38 ± 6%; in [3] (inhibitor 20 µM) it was 63 ± 1%. Also, the “Cytotoxic activity (in words)” value in series [5] is reported as “nanomolar IC50 values”. For the same compound, the “Inhibition of tubulin assembly (in words)” value in series [6] is “active”. The “Inhibition of the binding of [3H]dolastatin 10 (in words)” value in [7] is “active”. Besides, the entries for the “Inhibition of binding of [3H]dolastatin 10, % inhibition ± SD” value in series [7] (inhibitor 5 µM) and in [7] (inhibitor 20 µM) were 0 ± 0% and 30 ± 1%, respectively.
Take `CN[C@H](C(=O)N[C@H](C(=O)N(C)[C@H](c1nc(C(=O)O)co1)C(C)C)C(C)C)C(C)(C)c1ccccc1` [Compound 8, 2-((S)-1-((S)-N,3-Dimethyl-2-((S)-3-methyl-2-(methylamino)-3-phenylbutanamido)butanamido)-2-methylpropyl)oxazole-4-carboxylic acid trifluoroacetate]: the IC50 in series [1], in series [4], in series [8] and in series [9] was above 10000 nM in each case.
Take `CN[C@H](C(=O)N[C@H](C(=O)N(C)[C@H](/C=C(\C)C(=O)O)C(C)C)C(C)(C)C)C(C)(C)c1cn(C)c2ccccc12` [Compound 1, hemiasterlin]: the “Inhibition of the binding of [3H]vinblastine (in words)” value in series [2] is listed as “active”. Also, the “Inhibition of binding of [3H]vinblastine, % inhibition ± SD” value is 14 ± 4% in series [2] (inhibitor 5 µM) and 66 ± 4% in [2] (inhibitor 20 µM). Moreover, the “Inhibition of the binding of [3H]halichondrin B (in words)” value in [3] is given as “active”. In addition, the entries for the “Inhibition of binding of [3H]halichondrin B, % inhibition ± SD” value in series [3] (inhibitor 5 µM) and in series [3] (inhibitor 20 µM) were 38 ± 4% and 92 ± 2%, respectively. For the same compound, the “Inhibition of tubulin assembly (in words)” value in series [6] is given as “active”. Besides, in series [6], the IC50 was found to be 1300 ± 50 nM. In addition, in series [7], the “Inhibition of the binding of [3H]dolastatin 10 (in words)” value is given as “active”. Also, the “Inhibition of binding of [3H]dolastatin 10, % inhibition ± SD” value worked out at 19 ± 7% in [7] (inhibitor 5 µM) and 89 ± 1% in series [7] (inhibitor 20 µM).
On to `CN[C@H](C(=O)N[C@H](C(=O)N(C)c1cccc(C(=O)O)c1)C(C)C)C(C)(C)c1ccccc1.O=C(O)C(F)(F)F` [Compound 3, 3-((S)-N,3 Dimethyl-2-((S)-3-methyl-2-(methylamino)-3-phenylbutanamido)butanamido) benzoic acid trifluoroacetate], for which the IC50 in series [1] was 4700 ± 500 nM; in [4], above 10000 nM; in [6], above 20000 nM; in series [8], 1900 ± 500 nM; in [9], 150 ± 20 nM. For the same compound, the “Inhibition of binding of [3H]vinblastine, % inhibition ± SD” value in series [2] (inhibitor 20 µM) is recorded as 2 ± 1%. Besides, in series [3] (inhibitor 20 µM), the “Inhibition of binding of [3H]halichondrin B, % inhibition ± SD” value amounted to 0 ± 0%. In addition, the “Inhibition of binding of [3H]dolastatin 10, % inhibition ± SD” value in series [7] (inhibitor 20 µM) turned out to be 7 ± 3%.
As to `CN[C@H](C(=O)N[C@H](C(=O)N(C)c1cc(C(=O)O)ccc1C)C(C)C)C(C)(C)c1ccccc1.O=C(O)C(F)(F)F` [Compound 4, 3-((S)-N,3-Dimethyl-2-((S)-3-methyl-2-(methylamino)-3-phenylbutanamido)butanamido)-4-methylbenzoic acid trifluoroacetate], the IC50 in [1] was 5300 ± 600 nM; in series [4], above 10000 nM; in series [6] it was above 20000 nM; in [8], 2700 ± 200 nM; in [9] it was 290 ± 50 nM. The “Inhibition of binding of [3H]vinblastine, % inhibition ± SD” value in series [2] (inhibitor 20 µM) is on record as 9 ± 1%. In [3] (inhibitor 20 µM), the “Inhibition of binding of [3H]halichondrin B, % inhibition ± SD” value is 3 ± 1%. Moreover, in series [7] (inhibitor 20 µM), the “Inhibition of binding of [3H]dolastatin 10, % inhibition ± SD” value came out at 0 ± 0%.
Turning to `CN[C@H](C(=O)N[C@H](C(=O)N(C)c1cc(C(=O)O)ccc1OC)C(C)C)C(C)(C)c1ccccc1.O=C(O)C(F)(F)F` [Compound 5, 3-((S)-N,3-Dimethyl-2-((S)-3-methyl-2-(methylamino)-3-phenylbutanamido)butanamido)-4-methoxybenzoic acid trifluoroacetate], the half-maximal inhibitory concentration (IC50) in series [1] was above 10000 nM; in [4], above 10000 nM; in [6], above 20000 nM; in series [8] it was above 10000 nM; in series [9], above 10000 nM. The “Inhibition of binding of [3H]vinblastine, % inhibition ± SD” value in [2] (inhibitor 20 µM) is listed as 0 ± 0%. Besides, the “Inhibition of binding of [3H]halichondrin B, % inhibition ± SD” value in series [3] (inhibitor 20 µM) came to 0 ± 0%. Moreover, the “Inhibition of binding of [3H]dolastatin 10, % inhibition ± SD” value in series [7] (inhibitor 20 µM) came out at 8 ± 2%.
